Screening results: PubChem BioAssay, several laboratories
Dynein cargo inh: blocks dynein driven cargo transport along microtubules | 3617.4 mouse cells, GR-EGFP nuclear translocation imaging; test concentration mostly 20 µM; stimulated with dexamethasone, 1 µM; active compounds read low | z-score, hits read low | hit rate 0.47% among 220,000 | AID 1381;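 active = plate z-score of nuclear minus cytoplasmic receptor signal below a set negative limit, without overly bright fluorescence or cell loss, cut at about -3.5 in these data, passing the limit was not always enough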;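 also: z-score of nuclear minus cytoplasmic ring GR-EGFP intensity difference per well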
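Buffer or medium: tetracycline-free induction medium containing charcoal-stripped FBS / Reagent: dexamethasone agonist, 1.0 µM final, for 30 min / Technique: automated 10x imaging of fixed Hoechst-stained cells / Times: induction 48 h, compound 1 h, agonist 30 min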
p-CIP stab down: p/CIP protein destabilization. Q05BA5. F442A p/CIP-EGFP cells, EGFP fluorescence, 16 h. decrease of EGFP signal, % at 10 µM. hit rate 0.01% among 290,000. AID 1984;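 active = EGFP signal decrease of at least 30% at 10 µM or well 3 SD below plate mean, unless failing retest; inactive = the rest, including hits failing retest or dose response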
ABCB6 inh 2: blocks the human ABCB6 transporter | K562-ABCB6 porphyrin accumulation, flow cytometry, 1 h; active compounds read low | AID 602162 | fluorescence ratio to DMSO, % at 10 µM | hit rate 0.19% among 360,000;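 active = fluorescence ratio to DMSO below 75%, the collection mean minus 3 SD; inconclusive = too few cells collected in the well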;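 also: signal is porphyrin accumulated inside mitochondria; 100% equals median channel fluorescence of DMSO control wells; lower ratio means ABCB6 inhibition with less porphyrin fluorescence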
KCC2 mod: KCC2 (human) Cl- transport modulation. Q9H2X9. KCC2 cells, thallium flux FluoZin-2 fluorescence. B-score of Tl+ flux slope (higher = more flux/activation; lower = inhibition) at 10 µM. hit rate 2.2% among 190,000;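 active = thallium flux slope and its plate-corrected score both differing from the plate sample mean at a set confidence after two filtering rounds, in either direction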;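 also: slope of fluorescence scaled to starting intensity during 10 to 20 s after thallium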
V-ATPase pHluor: yeast V-ATPase proton transport regulation by pHLuorin; S. cerevisiae, pHLuorin cytosolic pH fluorescence; response, % at 10 µM; hit rate 0.37% among 350,000; in the data active = response mostly above about 7.3%, no sharp cut-off; inactive = mostly below about 5.4%; also: actives read high
KCC2 sec1: KCC2 (human) modulation, secondary assay; shares compounds with KCC2 mod; HEK293-KCC2, thallium flux, FluoZin2 fluorescence; active compounds read high; normalised thallium flux (F/F0 slope) at 10 µM; hit rate 15% among 3,700;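 active = thallium flux slope above the same plate's solvent-only control mean plus 3 SD; inconclusive = the two replicate wells disagree; inactive = no significant difference from solvent-only control wells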
KCC2 bumet counter: thallium flux despite bumetanide block in KCC2 cells, secondary assay 3; shares compounds with KCC2 mod; HEK293-KCC2 + bumetanide/ouabain, thallium flux FluoZin2; active compounds read high; normalized thallium flux at 10 µM; hit rate 49% among 3,700; AID 1714;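 active = thallium entry rate above the same plate's blocked-transporter control wells by more than 3 SD; inconclusive = the two repeat wells disagree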;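 also: raw slope of fluorescence over initial fluorescence between 10 and 20 s after thallium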
KCC2 secondary2: KCC2 (human) modulation, second secondary assay; shares compounds with KCC2 mod; HEK293-KCC2, thallium flux FluoZin2 fluorescence; actives lie on both sides; F/F0 rise rate, 10–20 s post-thallium; normalized thallium flux at 10 µM; hit rate 23% among 3,700; AID 1715;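 active = thallium flux slope more than 3 SD above or below the plate's solvent-only control mean, mostly below; inconclusive = the two repeat wells disagreed; inactive = no significant shift from solvent-only controls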;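 also: raw slope with 0.1% DMSO as baseline and bumetanide as block control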
HEK293 Tl flux: acts in parental HEK cells, KCC2 counter-screen; shares compounds with KCC2 mod; hit rate 46% among 3,700; thallium flux rate (normalised fluorescence) at 10 µM; HEK293 parental cells, thallium flux FluoZin2, ouabain; baseline-ratio fluorescence slope, 10–20 s after thallium; AID 1716;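 active = thallium flux rate significantly above the same plate's solvent-only control wells, beyond their mean plus 3 SD; inconclusive = the two replicate wells gave conflicting results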
KCC2 ouabain: KCC2 (human) modulation, ouabain retest | hit rate 48% among 3,700 | HEK293-KCC2, thallium flux FluoZin2 fluorescence; bidirectional: low = inhibitor, high = activator | raw Tl+ flux slope (below DMSO = inhibition, above = activation) at 10 µM | shares compounds with KCC2 mod;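 active = thallium flux slope beyond 3 SD from same-plate DMSO control mean in most replicates, usually higher, sometimes lower; inconclusive = repeat tests gave conflicting results; inactive = no significant difference from controls in most replicates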;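 also: slope of initial-normalized fluorescence between seconds 10 and 20 after thallium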
HEK293 Tl flux2: parental HEK flux effect, counter-screen 2; shares compounds with KCC2 mod; hit rate 33% among 3,700; HEK293 parental, thallium flux FluoZin-2 fluorescence slope; thallium flux slope at 10 µM;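 active = thallium flux slope above the same plate's solvent-control mean plus 3 SD in both duplicate wells; inconclusive = duplicate wells that disagreed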;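 also: run without ouabain in cells lacking the KCC2 cotransporter; slope of fluorescence scaled to its starting value between 10 and 20 s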
* hit, by the source's call. The sample as a whole holds a higher share of hits than the screen did.

How did CCC(=O)[C@@H](C)[C@@H](OC(C)=O)[C@H](C)C[C@@H](C)[C@H]1OC(=O)C[C@@]2(O)CC=C(C)C(O2)C(C)=CCCC[C@H](O[C@H]2C[C@@H](OC(N)=O)[C@H](OC(C)=O)[C@@H](C)O2)C=C[C@H](C)C[C@H]1C do in these assays?
ABCB6 inh 2: 98

How did COC(CNC(=O)Cc1c(C)nc2c(-c3ccccc3)c(C)nn2c1C)OC do in these assays?
Dynein cargo inh: 1.4; p-CIP stab down: -3; ABCB6 inh 2: 92; KCC2 mod: -0.37; V-ATPase pHluor: -2

What do the screens show for `CS(=O)(=O)C1=NSC2=NC(=O)/C(=C\c3cccn3-c3ccccc3Cl)C(=N)N21`?
Dynein cargo inh: -0.14; p-CIP stab down: -5; ABCB6 inh 2: 105; KCC2 mod: -5.1*; V-ATPase pHluor: 5; KCC2 sec1: 0.0068; KCC2 bumet counter: 0.0048; KCC2 secondary2: 0.023*; HEK293 Tl flux: 0.0053*; KCC2 ouabain: 0.014*; HEK293 Tl flux2: inconclusive

What do the screens show for `CCCc1nc2c(o1)CC(CC(C)SCC)CC2=O` (stereo not drawn)?
Dynein cargo inh: -0.14; p-CIP stab down: 6; ABCB6 inh 2: 99; KCC2 mod: 4.9*; V-ATPase pHluor: -4; KCC2 sec1: 0.0062; KCC2 bumet counter: 0.0046; KCC2 secondary2: inconclusive; HEK293 Tl flux: 0.007; KCC2 ouabain: 0.018; HEK293 Tl flux2: 0.0092

How did S=C(Nc1ccc(Cl)cc1Cl)NC1CCN(Cc2ccccc2)CC1 do in these assays?
Dynein cargo inh: -0.58; p-CIP stab down: 6; ABCB6 inh 2: 97; KCC2 mod: -3.7*; V-ATPase pHluor: -2; KCC2 sec1: 0.0074; KCC2 bumet counter: inconclusive; KCC2 secondary2: 0.029; HEK293 Tl flux: 0.0079; KCC2 ouabain: 0.021*; HEK293 Tl flux2: inconclusive

What do the screens show for `O=C(NCC#CCOCc1ccccc1)c1ccccc1`?
Dynein cargo inh: 0.18; p-CIP stab down: 0; ABCB6 inh 2: 98; KCC2 mod: 0.35; V-ATPase pHluor: 4

Results for C[C@H]1CN([C@@H](C)CO)C(=O)CCCn2nncc2CO[C@H]1CN(C)C(=O)Nc1cccc2ccccc12 ?
ABCB6 inh 2: 98

What do the screens show for `S=C(NCCc1ccccc1)NCc1cccs1`?
Dynein cargo inh: 1.8; p-CIP stab down: -10; ABCB6 inh 2: 99; KCC2 mod: -4.4*; V-ATPase pHluor: -3; KCC2 sec1: 0.019; KCC2 bumet counter: 0.0045; KCC2 secondary2: 0.025*; HEK293 Tl flux: 0.007; KCC2 ouabain: 0.014; HEK293 Tl flux2: 0.0099

Results for Cc1cccc(C(=O)NNC(=O)C(=O)NC(C)(C)C)c1 ?
Dynein cargo inh: -0.29; p-CIP stab down: -8; ABCB6 inh 2: 103; V-ATPase pHluor: 3

How did Cc1ccc2nc(N/C(=N/S(=O)(=O)c3ccc(F)cc3F)c3ccccc3)sc2c1 do in these assays?
Dynein cargo inh: -0.39; p-CIP stab down: 1; ABCB6 inh 2: 94; KCC2 mod: 21*; V-ATPase pHluor: 0; KCC2 sec1: 0.016; KCC2 bumet counter: 0.0094*; KCC2 secondary2: 0.03; HEK293 Tl flux: 0.0096*; KCC2 ouabain: 0.019; HEK293 Tl flux2: inconclusive

Results for Cc1cc(NC(=O)c2ccc(S(=O)(=O)N3CCCC3)cc2)nc2c1c(=O)oc1ccccc12 ?
Dynein cargo inh: 0.24; p-CIP stab down: -1; ABCB6 inh 2: 81; V-ATPase pHluor: 2; KCC2 sec1: 0.0092; KCC2 bumet counter: 0.007; KCC2 secondary2: 0.03; HEK293 Tl flux: 0.0079; KCC2 ouabain: 0.019; HEK293 Tl flux2: inconclusive

How did O=c1c2ccc(Cl)cc2nc(-c2ccc([N+](=O)[O-])cc2)n1O do in these assays?
Dynein cargo inh: 0.68; p-CIP stab down: 4; ABCB6 inh 2: 101; KCC2 mod: 57*; V-ATPase pHluor: 3; KCC2 sec1: 0.012*; KCC2 bumet counter: 0.092*; KCC2 secondary2: 0.059*; HEK293 Tl flux: 0.065*; KCC2 ouabain: 0.079*; HEK293 Tl flux2: 0.042*

How did O=c1c2sc3ccccc3c2[nH]c(=S)n1CCN1CCOCC1 do in these assays?
Dynein cargo inh: 0.063; p-CIP stab down: 12; ABCB6 inh 2: 101; KCC2 mod: 8.6*; V-ATPase pHluor: -1; KCC2 sec1: 0.017; KCC2 bumet counter: 0.017*; KCC2 secondary2: 0.033; HEK293 Tl flux: 0.019*; KCC2 ouabain: 0.024*; HEK293 Tl flux2: 0.02*

How did CCOc1ccccc1NC(=S)N(CCCN1CCOCC1)Cc1cn(C)c2ccccc12 do in these assays?
Dynein cargo inh: 0.36; p-CIP stab down: -9; ABCB6 inh 2: 98; KCC2 mod: -4.7*; V-ATPase pHluor: -6; KCC2 sec1: 0.0073; KCC2 bumet counter: 0.0047; KCC2 secondary2: 0.029; HEK293 Tl flux: inconclusive; KCC2 ouabain: 0.019; HEK293 Tl flux2: 0.011

How did CCc1nc(NC(=O)Cc2csc(C)n2)sc1C(=O)OC do in these assays?
p-CIP stab down: -10; ABCB6 inh 2: 89; V-ATPase pHluor: -2

What do the screens show for `Cc1ccc(CN2C(=O)c3ccccc3NC2c2cc(Br)ccc2O)cc1` (stereo not drawn)?
p-CIP stab down: -9; ABCB6 inh 2: 99; V-ATPase pHluor: 2

How did O=C(Cc1cccs1)N1CCCC(c2nc3c(nnn3Cc3ccc(F)cc3)c(=O)[nH]2)C1 (stereo not drawn) do in these assays?
Dynein cargo inh: -1.2; p-CIP stab down: -2; ABCB6 inh 2: 99; V-ATPase pHluor: -7

What do the screens show for `O=C(c1cnn2c(C(F)(F)F)cc(-c3ccccc3)nc12)N1CCCCC1c1cccnc1` (stereo not drawn)?
Dynein cargo inh: 0.37; p-CIP stab down: -1; ABCB6 inh 2: 94; KCC2 mod: -3.5; V-ATPase pHluor: -2; KCC2 sec1: 0.0055; KCC2 bumet counter: 0.004; KCC2 secondary2: 0.029; HEK293 Tl flux: 0.0054*; KCC2 ouabain: 0.017; HEK293 Tl flux2: 0.0089

Results for COc1ccc(/C=C/C(=O)NC(=S)NNC(=O)c2cccs2)cc1 ?
Dynein cargo inh: -0.58; p-CIP stab down: -13; ABCB6 inh 2: 95; KCC2 mod: 12*; V-ATPase pHluor: 2; KCC2 sec1: 0.0079; KCC2 bumet counter: 0.023*; KCC2 secondary2: 0.038; HEK293 Tl flux: 0.022*; KCC2 ouabain: 0.037*; HEK293 Tl flux2: 0.021*
